# Only some compounds are listed: those with a hit (about 1.1% of all), similar ones and a draw of the others.
# T cell modulator – modulates CD8 T cell binding to vesicles | 2C CD8+ T cell-vesicle binding, flow cytometry; hits give low values | hit rate 0.068% among 330,000 | response (vesicle binding), % at 7 µM;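 active means response, share of CD8 T cells binding vesicles, and their 90th percentile fluorescence all below set limits, cut at about 80% in these data, passing the limit was not always enough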;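 further: values below 100% mean blocked vesicle binding to the CD8+ T cells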
#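 Assay system – 2C mouse CD8+ T cells · Also added – QL9-loaded Drosophila micro-vesicles · Timing – Cell–vesicle co-incubation 1.5 h at 37 °C, staining 20 min on ice · Signal – flow cytometry of vesicle-bound cells · Measure – percent CD8+ FL2 mean versus row control · Controls – Peptide-free naked vesicles (low) and QL9 vesicles with 0.7% DMSO vehicle (high)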
# procasp7 counter – counter-screen: procaspase-7 (human) activation; P55210; hit rate 0.093% among 330,000; recombinant procaspase-7, Ac-DEVD-pNA absorbance 405 nm; D23A/D198A/D206A triple mutant, cannot self-cleave; scale: DMSO 0, 5 µM enzyme 100; activation, % at 8.5 µM;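 active means percent activation above the screen-wide mean plus 3 SD, cut at about 25% in these data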
# Target sequence (P55210 whole entry D23A/D198A/D206A): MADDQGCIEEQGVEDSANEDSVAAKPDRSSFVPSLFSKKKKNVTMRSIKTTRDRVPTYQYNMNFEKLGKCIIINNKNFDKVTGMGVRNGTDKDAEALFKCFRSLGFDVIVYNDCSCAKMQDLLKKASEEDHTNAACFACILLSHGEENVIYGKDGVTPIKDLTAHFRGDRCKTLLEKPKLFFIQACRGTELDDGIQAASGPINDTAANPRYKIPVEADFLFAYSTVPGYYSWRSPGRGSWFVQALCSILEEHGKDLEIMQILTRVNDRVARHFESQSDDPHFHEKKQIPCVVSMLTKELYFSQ
#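 buffer or medium = Zinc-free HEPES/NaCl buffer, pH 7.4 | material = Procaspase-7 triple mutant (PC-7 D3A) | input = 2 µM procaspase-7 mutant as dispensed | signal = Epi-absorbance of released pNA at 405 nm, two timepoints | timing = 1 h preincubation, 2 h reaction | replicates = singlicate compound testing | evaluation = % activation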
# GRK2 aptamer HTS – blocks RNA aptamer binding to human GRK2; P25098; bead flow cytometry, FAM-aptamer displacement from GRK2; inhibition of aptamer binding, % at 10 µM; hit rate 0.59% among 330,000; AID 488847;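 active means inhibition of aptamer binding above 40%, roughly 3 SD of noise, on plates passing a quality check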;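 further: median bead fluorescence of bound FAM aptamer so fluorescent compounds give negative values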
# procasp3 activ – activators of human procaspase-3; P42574; recombinant procaspase-3 D3A, Ac-DEVD-pNA absorbance 405 nm; activation, % at 8.5 µM; hit rate 0.11% among 330,000;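 active means activation above the mean of all tested compounds plus 3 SD, cut at about 21% in these data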;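 further: 0% = DMSO alone and 100% = DMSO wells spiked with extra 5 µM PC-3 D3A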
# Target sequence (P42574 whole entry D9A/D28A/D175A): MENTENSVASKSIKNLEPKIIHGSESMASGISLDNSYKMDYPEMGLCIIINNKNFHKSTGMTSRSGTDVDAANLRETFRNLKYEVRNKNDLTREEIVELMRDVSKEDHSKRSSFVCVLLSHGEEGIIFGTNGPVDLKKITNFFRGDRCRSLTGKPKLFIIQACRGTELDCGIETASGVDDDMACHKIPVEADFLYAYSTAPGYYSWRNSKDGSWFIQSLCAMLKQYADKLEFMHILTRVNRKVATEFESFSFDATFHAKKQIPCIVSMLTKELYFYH
#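 Compound: 8.5 µM single point, 0.8% DMSO / Material: Autoprocessing-dead procaspase-3 D3A mutant enzyme / Timing: 1 h preincubation plus 2 h reaction at 25 °C / Medium: Zinc-free HEPES/NaCl buffer with 0.01% Triton X-100 at pH 7.4 / Technique: 405 nm absorbance of p-nitroaniline, reads at 0 and 120 min / Repeats: one well per compound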
# aDG glyco up – increases alpha dystroglycan glycosylation; Pro5-aDG cells, alpha-DG glycosylation AlphaScreen (IIH6); 0% Pro5, 100% B10-LARGE cell signal; activation, % at 10 µM; hit rate 0.22% among 360,000; AID 624168;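 active means activation of at least 8% versus controls, or a plate z-score of at least 8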;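 further: Pro5 are CHO cells carrying HIG-tagged alpha-DG that lacks glycosylation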
# CaV13 FRET inh – Disruptors of the CACNA1D IQ motif to Ca2+-dependent inactivation inhibitor domain association, primary screening, Förster resonance energy transfer in intact living …; HEK cells, CFP/YFP FRET ICDI-IQ, plate reader, 10 min; percent FRET-ratio fall versus neutral wells; inhibition, % at 12.3 µM; hit rate 0.098% among 340,000;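 active means mean replicate inhibition of at least 30% and at least 1% of replicates passing that level; inconclusive means only one of the two criteria is met; inactive means neither criterion is met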;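 further: 0% = median of the neutral control wells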
# GRK2 inh confirm – human GRK2 inhibition confirmation, cherry pick 1; shares compounds with GRK2 aptamer HTS; bead-bound GRK2, FAM-aptamer displacement, flow cytometry; aptamer displacement, % at 10 µM; hit rate 4% among 2,000; AID 504451;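 active means aptamer displacement above 40%, near three times the noise of non-fluorescent compounds, on plates passing quality checks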;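 further: negative values mostly reflect intrinsic compound fluorescence rather than true enhancement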
# Aptamer quench SP – aptamer fluorescence quenching in GRK2 counter-screen; shares compounds with GRK2 aptamer HTS; Carboxyfluorescein RNA aptamer on beads, flow cytometry quenching; hits give low values; fluorescence response (% of DMSO), % at 10 µM; 2,000 tested, under 10 active;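 active means compounds that quench the bead-bound fluorescent RNA probe, cutting fluorescence to under half of the solvent control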;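 further: counterscreen run without GRK2 so only probe quenching by compound is measured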
# GRK2 confirm 2 – human GRK2 inhibition confirmation, cherry pick 2 | inhibition of aptamer binding, % at 10 µM | shares compounds with GRK2 aptamer HTS | 360 tested, under 10 active | bead-bound GRK2, FAM-aptamer displacement, flow cytometry;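 active means inhibition of aptamer binding above 40%, about triple the noise seen with nonglowing compounds, on plates passing quality control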;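 further: negative values mostly come from compounds that fluoresce themselves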
# FAM quench SP – aptamer fluorescence quenching in GRK2 counter-screen. shares compounds with GRK2 aptamer HTS. carboxyfluorescein RNA aptamer beads, flow cytometry quenching; hits give low values. fluorescence response vs DMSO, % at 10 µM. 360 tested, under 10 active. AID 588494;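 active means response vs DMSO under 50%, meaning signal dropped by over half, treated as fluorescence quencher; inconclusive means no clear call, values can overlap the other calls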;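 further: labelled aptamer on streptavidin beads without GRK2 as a quench counter-screen; 100% = bead fluorescence of DMSO wells and lower means quenching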
# An asterisk follows results filed as active; i = inactive; ? = inconclusive; . = no result given.
SMILES,T cell modulator,procasp7 counter,GRK2 aptamer HTS,procasp3 activ,aDG glyco up,CaV13 FRET inh,GRK2 inh confirm,Aptamer quench SP,others
O=C(Nc1cc(Cl)ccc1Cl)c1noc2c1CCCC2,357,1,0,5,0,-6,.,.,
Nc1c(C(=O)c2ccc(Cl)cc2)sc2c1c(=O)[nH]c(=O)n2-c1ccccc1,398,3,100*,4,0,-6,.,.,GRK2 confirm 2=-5;FAM quench SP=99
O=C(N/N=C/c1c(O)ccc2ccccc12)Nc1ccccc1,866,-49,43*,-17,.,-5,-2,99,
O=C(CCN1N=C(c2ccccc2)CCC1=O)NC1CCCCC1,.,.,.,.,0,-7,.,.,
Cc1ccc(-n2ncc3c(NCc4cccnc4)ncnc32)cc1C,542,0,47*,-7,0,-13,-2,104,
Cc1ccc(S(=O)(=O)N(C)c2ccc(C(=O)N3CCc4ccccc4C3)cc2)cc1,103,8,57*,-4,0,-21,-4,98,
N#Cc1ccc(/C=C/C(=O)c2ccccc2)cc1,66,6,51*,-3,0,-20,2,97,
CCOC(=O)c1c(NC(=O)CSc2nc3ccccc3c(=O)n2-c2ccc(F)cc2)sc(C(C)=O)c1C,236,7,73*,10,0,-5,-3,103,
CCOc1ccc(S(=O)(=O)N2CCCCC2)cc1NC(=O)Cc1cccs1,182,0,0,6,0,-7,.,.,
CC1Sc2ccc(S(=O)(=O)CCC(=O)NC(C)c3ccccc3)cc2NC1=O (stereo not drawn),134,-9,8,-2,0,-2,.,.,GRK2 confirm 2=26;FAM quench SP=97
COC(=O)[C@]12C[C@H](CC(=O)NCc3cccc(C(F)(F)F)c3)C(=O)N(CCC3=CCCCC3)C1=C[C@H](C(C)(C)C)O[C@@H]2C,.,.,.,.,.,-4,.,.,
Cc1ccc(-n2nc(C)c(C(=O)Nc3cccc(C(=O)NC4CC4)c3)n2)c(C)c1,238,-2,0,-2,0,-7,-1,103,
Cc1c(/C=N\NC(=O)c2c[nH]c3ccccc23)cnn1C,216,-2,99*,7,0,-3,-2,91,
COc1ccc(C(=O)NCc2ccc3c(c2)cc(C)n3C)cc1OC,536,2,5,-4,0,2,1,96,
COc1ccccc1N(CC(=O)NCc1ccco1)S(=O)(=O)c1ccc(C)cc1,161,-2,46*,5,0,-3,23,99,
O=C(O)c1ccc2c3c(cccc13)C(=O)N(c1ccccc1)C2=O,162,7,40,-10,0,-4,.,.,
CC(=O)c1cc2c(cc1NC(=O)C1CN(C(C)=O)c3ccccc3O1)OCO2 (stereo not drawn),251,2,26,-4,0,-6,0,104,
Cc1cccc(C(=O)N2CCN(c3ccccn3)CC2)c1,382,3,75*,1,0,.,0,95,
C/C=C(/C)C(=O)OC1c2c(ccc3ccc(=O)oc23)OC(C)(C)C1OC(=O)/C(C)=C\C (stereo not drawn),270,-10,70*,-4,1,.,-2,100,
CCCn1nnnc1NCc1c(F)cccc1Cl,258,3,100*,7,0,-2,10,97,
CC12CCC(C/C1=N\N=C1\NC(=O)/C(=C\c3ccc(Cl)cc3)S1)C2(C)C (stereo not drawn),232,-5,0,-4,0,-3,.,.,
O=c1c2cc([N+](=O)[O-])ccc2nc2n1CCCC2,921,-5,64*,-2,0,-13,1,99,
CS(=O)(=O)N1CCN(C(=O)Cc2ccccc2Cl)CC1,182,-6,0,-9,1,-2,.,.,
Cc1nc2c(sc(=S)n2Cc2ccco2)c(=O)n1CC(=O)Nc1ccccc1Cl,676,4,84*,-1,0,-7,-4,118,
O=C(CCCCn1c(=O)[nH]c2ccccc2c1=O)N1CCN(c2cccc(C(F)(F)F)c2)CC1,536,-2,3,-4,1,-4,.,.,
SMILES,T cell modulator,procasp7 counter,GRK2 aptamer HTS,procasp3 activ,aDG glyco up,CaV13 FRET inh,GRK2 inh confirm,Aptamer quench SP,others
O=C(O)c1cccc2cc(-c3ccccc3)oc(=O)c12,207,14,0,1,0,-20,-3,94,
Cc1nc2ccccn2c1-c1csc(Nc2cccc(O)c2)n1,.,.,.,.,0,-3,.,.,
CCCc1cc2c(O)ccc(O)c2c(=O)o1,.,.,.,.,.,-3,.,.,
Cn1cc(C(=O)c2ccc(Cl)cc2Cl)cc1C(=O)N/N=C(\N)COc1ccccc1,490,7,58*,3,0,.,0,101,
Cc1cc(F)ccc1NC(=O)c1cc(S(=O)(=O)N2CCc3ccccc32)cn1C,493,5,73*,0,0,-10,-4,102,
COc1ccccc1-c1ccc(Nc2cccc(C(C)=O)c2)nn1,433,12,2,5,0,-7,-8,103,
CN(Cc1nc2ccccc2[nH]1)C(=O)C1CCC(=O)N(CCc2cccc(F)c2)C1 (stereo not drawn),349,7,3,0,0,-6,0,103,
Cc1cccnc1CN1CCN(C(=O)CCc2nnc(CCc3ccccc3)o2)CC1,350,2,0,-7,0,-6,.,.,
COc1cc(NC(=O)COc2ccccc2C)ccc1NC(=O)c1ccco1,247,6,51*,1,0,-6,.,.,GRK2 confirm 2=-4;FAM quench SP=101
Nc1[nH]c(C(=O)c2ccccc2)c(-c2ccc(Cl)cc2F)c1C(=O)NCCc1c[nH]c2ccccc12,.,.,.,.,.,-16,.,.,
COc1cccc(NC(=O)Nc2cccc(C)n2)c1,684,1,58*,6,0,-2,-1,93,
